According to ChEMBL document CHEMBL5724801, “EUbOPEN Chemogenomics Library - Multiplex” (2024):
Values joined by “and” are separate entries in the source; they are usually repeats but may differ in a detail not shown here. Identical values can stand only once.

Legend:
HEK-293T = experiment: Multiplex assay against HEK293T; type: toxicity, cell-based; conditions: human
Method in brief: (§1)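 Per cents of healthy-nucleus cells form the tubulin, mitochondrial-mass and membrane-permeability phenotype values. Live cells were stained at seeding with Hoechst33342, BioTracker Green Microtubule Cytoskeleton Dye, MitoTracker Red and Annexin V Alexa Fluor 680. After compound addition they were imaged on a CQ1 microscope at 37°C and 5% CO2, and CellPathfinder machine-learning gating split them into Hoechst high-intensity objects or normal cells, normal cells into healthy, pyknosed or fragmented nuclei, and pyknosed cells into mitotic or apoptotic.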

Fibroblast = experiment: Multiplex assay against human fibroblast; type: toxicity, cell-based; method in brief: as §1
[1] = 24 h, 1 µM, compound concentration 1 uM
[2] = 24 h, 10 µM, compound concentration 10 uM
[3] = 48 h, 1 µM, compound concentration 1 uM
[4] = 48 h, 10 µM, compound concentration 10 uM
[5] = 12 h, 1 µM, compound concentration 1 uM
[6] = 12 h, 10 µM, compound concentration 10 uM

CC(C)COc1ccc(CNC(=O)N(Cc2ccc(F)cc2)C2CCN(C)CC2)cc1 [PIMAVANSERIN]
Total Cell Count (HEK-293T; [1]): 553 and 394 | Population Apoptotic (%) (HEK-293T; [2]): 81% and 84% | Population Fragmented Nuclei (%) (HEK-293T; [2]): 10% and 12% | Population Healthy Nuclei (%) (HEK-293T; [2]): 57% and 54% | Population Hoechst High Intensity Objects (%) (HEK-293T; [2]): 27% and 34% | Population Membrane Permeable-Phenotype (%) (HEK-293T; [2]): 0% | Population Mitochondria Different-Phenotype (%) (HEK-293T; [2]): 94% and 100% | Population Mitotic Cells (%) (HEK-293T; [2]): 18% and 15% | Population Normal (%) (HEK-293T; [2]): 72% and 65% | Population Pyknosed Nuclei (%) (HEK-293T; [2]): 31% and 32% | Population Tubulin-Different-Phenotype (%) (HEK-293T; [2]): 77% and 69% | Total Cell Count (HEK-293T; [2]): 285 and 215 | Population Apoptotic (%) (HEK-293T; [3]): 27% and 48% | Population Fragmented Nuclei (%) (HEK-293T; [3]): 13% and 9% | Population Healthy Nuclei (%) (HEK-293T; [3]): 77% and 84% | Population Hoechst High Intensity Objects (%) (HEK-293T; [3]): 5% | Population Membrane Permeable-Phenotype (%) (HEK-293T; [3]): 1% and 0% | Population Mitochondria Different-Phenotype (%) (HEK-293T; [3]): 31% and 33% | Population Mitotic Cells (%) (HEK-293T; [3]): 72% and 51% | Population Normal (%) (HEK-293T; [3]): 94% | Population Pyknosed Nuclei (%) (HEK-293T; [3]): 8% and 6% | Population Tubulin-Different-Phenotype (%) (HEK-293T; [3]): 33% and 21% | Total Cell Count (HEK-293T; [3]): 869 and 601 | Population Apoptotic (%) (HEK-293T; [4]): 75% and 61% | Population Fragmented Nuclei (%) (HEK-293T; [4]): 29% and 31% | Population Healthy Nuclei (%) (HEK-293T; [4]): 30% | Population Hoechst High Intensity Objects (%) (HEK-293T; [4]): 52% and 60% | Population Membrane Permeable-Phenotype (%) (HEK-293T; [4]): 0% | Population Mitochondria Different-Phenotype (%) (HEK-293T; [4]): 88% and 92% | Population Mitotic Cells (%) (HEK-293T; [4]): 24% and 38% | Population Normal (%) (HEK-293T; [4]): 47% and 40% | Population Pyknosed Nuclei (%) (HEK-293T; [4]): 40% and 37% | Population Tubulin-Different-Phenotype (%) (HEK-293T; [4]): 58% and 64% | Total Cell Count (HEK-293T; [4]): 235 and 205 | Population Apoptotic (%) (Fibroblast; [5]): 65% and 61% | Population Fragmented Nuclei (%) (Fibroblast; [5]): 24% and 40% | Population Healthy Nuclei (%) (Fibroblast; [5]): 62% and 42% | Population Hoechst High Intensity Objects (%) (Fibroblast; [5]): 0% and 1% | Population Membrane Permeable-Phenotype (%) (Fibroblast; [5]): 0% and 7% | Population Mitochondria Different-Phenotype (%) (Fibroblast; [5]): 12% and 4% | Population Mitotic Cells (%) (Fibroblast; [5]): 34% and 38% | Population Normal (%) (Fibroblast; [5]): 100% and 98% | Population Pyknosed Nuclei (%) (Fibroblast; [5]): 12% and 16% | Population Tubulin-Different-Phenotype (%) (Fibroblast; [5]): 35% and 82% | Total Cell Count (Fibroblast; [5]): 179 and 160 | Population Apoptotic (%) (Fibroblast; [6]): 56% and 51% | Population Fragmented Nuclei (%) (Fibroblast; [6]): 18% and 31% | Population Healthy Nuclei (%) (Fibroblast; [6]): 65% and 42% | Population Hoechst High Intensity Objects (%) (Fibroblast; [6]): 1% and 4% | Population Membrane Permeable-Phenotype (%) (Fibroblast; [6]): 0% and 2% | Population Mitochondria Different-Phenotype (%) (Fibroblast; [6]): 42% and 32% | Population Mitotic Cells (%) (Fibroblast; [6]): 43% and 48% | Population Normal (%) (Fibroblast; [6]): 98% and 95% | Population Pyknosed Nuclei (%) (Fibroblast; [6]): 16% and 26% | Population Tubulin-Different-Phenotype (%) (Fibroblast; [6]): 93% and 81% | Total Cell Count (Fibroblast; [6]): 185 | Population Apoptotic (%) (Fibroblast; [1]): 60% and 52% | Population Fragmented Nuclei (%) (Fibroblast; [1]): 21% and 39% | Population Healthy Nuclei (%) (Fibroblast; [1]): 65% and 46% | Population Hoechst High Intensity Objects (%) (Fibroblast; [1]): 2% | Population Membrane Permeable-Phenotype (%) (Fibroblast; [1]): 1% and 4% | Population Mitochondria Different-Phenotype (%) (Fibroblast; [1]): 5% and 9% | Population Mitotic Cells (%) (Fibroblast; [1]): 39% and 47% | Population Normal (%) (Fibroblast; [1]): 97% | Population Pyknosed Nuclei (%) (Fibroblast; [1]): 12% and 13% | Population Tubulin-Different-Phenotype (%) (Fibroblast; [1]): 47% and 76% | Total Cell Count (Fibroblast; [1]): 186 and 157 | Population Apoptotic (%) (Fibroblast; [2]): 83% and 69% | Population Fragmented Nuclei (%) (Fibroblast; [2]): 13% and 27% | Population Healthy Nuclei (%) (Fibroblast; [2]): 67% and 50% | Population Hoechst High Intensity Objects (%) (Fibroblast; [2]): 4% and 8% | Population Membrane Permeable-Phenotype (%) (Fibroblast; [2]): 0% and 3% | Population Mitochondria Different-Phenotype (%) (Fibroblast; [2]): 41% and 38% | Population Mitotic Cells (%) (Fibroblast; [2]): 16% and 30% | Population Normal (%) (Fibroblast; [2]): 95% and 91% | Population Pyknosed Nuclei (%) (Fibroblast; [2]): 18% and 21% | Population Tubulin-Different-Phenotype (%) (Fibroblast; [2]): 92% and 96% | Total Cell Count (Fibroblast; [2]): 170 and 167 | Population Apoptotic (%) (Fibroblast; [3]): 88% and 52% | Population Fragmented Nuclei (%) (Fibroblast; [3]): 27% and 44% | Population Healthy Nuclei (%) (Fibroblast; [3]): 62% and 44% | Population Hoechst High Intensity Objects (%) (Fibroblast; [3]): 3% and 5% | Population Membrane Permeable-Phenotype (%) (Fibroblast; [3]): 1% and 4% | Population Mitochondria Different-Phenotype (%) (Fibroblast; [3]): 3% and 12% | Population Normal (%) (Fibroblast; [3]): 96% and 94% | Population Pyknosed Nuclei (%) (Fibroblast; [3]): 9% and 10% | Population Tubulin-Different-Phenotype (%) (Fibroblast; [3]): 45% and 64% | Total Cell Count (Fibroblast; [3]): 204 and 167 | Population Apoptotic (%) (Fibroblast; [4]): 92% and 75% | Population Fragmented Nuclei (%) (Fibroblast; [4]): 15% and 30% | Population Healthy Nuclei (%) (Fibroblast; [4]): 67% and 53% | Population Hoechst High Intensity Objects (%) (Fibroblast; [4]): 12% and 6% | Population Membrane Permeable-Phenotype (%) (Fibroblast; [4]): 0% and 3% | Population Mitochondria Different-Phenotype (%) (Fibroblast; [4]): 44% and 41% | Population Normal (%) (Fibroblast; [4]): 87% and 93% | Population Pyknosed Nuclei (%) (Fibroblast; [4]): 17% and 16% | Population Tubulin-Different-Phenotype (%) (Fibroblast; [4]): 91% and 92% | Total Cell Count (Fibroblast; [4]): 163 and 159
